pIC50: −log10 of the molar value. Calls of active or inactive are those of the source. No cut-off for these calls is given here.
Key:
[1] = Selectivity index, ratio of IC50 for rat L6 cells to IC50 for chloroquine-resistant Plasmodium falciparum K1; format: toxicity, cell-based; conditions: read-out: Ratio IC50
How it was run: (§1)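 SI = IC50 in rat L6 myoblasts / IC50 against the parasite (T. b. rhodesiense STIB900 or P. falciparum K1). Each IC50 is the average of duplicate determinations.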

[2] = Selectivity index, ratio of IC50 for rat L6 cells to IC50 for amastigotes of Leishmania donovani; format: toxicity, cell-based; conditions: read-out: Ratio IC50
How it was run: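 SI = IC50 in rat L6 myoblasts / IC50 against L. donovani MHOM/SD/62/IS-CL2D axenic amastigotes. The amastigote IC50 is the average of at least two determinations; the L6 IC50 is the average of duplicates.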

[3] = Selectivity index, ratio of IC50 for rat L6 cells to IC50 for Trypanosoma brucei rhodesiense STIB900; format: toxicity, cell-based; conditions: read-out: Ratio IC50; how it was run: as §1
L6 = experiment: Cytotoxicity against rat L6 cells after 72 hrs by Alamar blue assay; format: cell-based; conditions: L6, 72 h
How it was run: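 Rat L6 myoblast cells; cytotoxic IC50 taken as the average of duplicate determinations.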

Plasmodium falciparum = experiment: Antiplasmodial activity against chloroquine-resistant Plasmodium falciparum K1; format: functional, organism-based
How it was run: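 Chloroquine-resistant K1 strain tested in vitro. IC50 is the average of duplicate determinations.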

[4] = tested on: Trypanosoma brucei rhodesiense; experiment: Antitrypanosomal activity against Trypanosoma brucei rhodesiense STIB900 after 72 hrs by Alamar blue assay; format: functional, organism-based; conditions: STIB900, 72 h
Leishmania donovani = experiment: Antileishmanial activity against amastigotes of Leishmania donovani MHOM/SD/62/IS-CL2D; format: functional, organism-based
How it was run: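 Axenic amastigotes of L. donovani MHOM/SD/62/IS-CL2D; IC50 taken as the average of at least two determinations.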

[5] = tested on: Trypanosoma brucei rhodesiense; experiment: Antitrypanosomal activity against Trypanosoma brucei rhodesiense STIB900 infected in NMRI mouse assessed as mean survival days at 5 mg/kg, ip administered for 4 days; format: functional; conditions: route intraperitoneal
How it was run: (§2)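 Female NMRI mice, acute infection model with T. b. rhodesiense STIB900. Compound given as a single daily dose for four days, intraperitoneally or orally. Cure means survival to 60 days post-infection without parasitaemia relapse. Mean survival recorded in days.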

[6] = tested on: Trypanosoma brucei rhodesiense; experiment: Antitrypanosomal activity against Trypanosoma brucei rhodesiense STIB900 infected in NMRI mouse assessed as cured animal at 25 mg/kg, po administered for 4 days; format: functional, organism-based; parameters: dose 25 mg/kg
How it was run: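 Acute model in female NMRI mice infected with T. b. rhodesiense STIB900. Single daily doses given for four days, intraperitoneally or orally. Mice surviving 60 days post-infection without parasitaemia relapse counted as cured; result reported as cured/infected out of 4 mice per group, with mean survival in days.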

[7] = tested on: Trypanosoma brucei rhodesiense; experiment: Antitrypanosomal activity against Trypanosoma brucei rhodesiense STIB900 infected in NMRI mouse assessed as mean survival days at 25 mg/kg, po administered for 4 days; format: functional; how it was run: as §2

Row | SMILES | selectivity ratio [1] | selectivity ratio [2] | selectivity ratio [3] | pIC50 (L6) | pIC50 (Plasmodium falciparum) | pIC50 [4] | pIC50 (Leishmania donovani) | MSD [5] | Activity [6] | MSD [7]
1 | N=C(N)c1ccc(OCc2ccc([N+](=O)[O-])cc2)c(I)c1 | 11 | < 1 | 6 | 4.97 | 6.02 | 5.72 | < 4.30 |  |  | 
2 | N=C(N)c1ccc(-c2ccc(-c3ccc(C(=N)N)cc3)o2)cc1 [FURAMIDINE] |  |  |  |  |  |  |  | >46 days |  | 
3 | CO/N=C(\N)c1ccc(COc2c(OC)cc(/C(N)=N/OC)cc2OC)cc1.Cl.Cl |  | > 2 | > 1 | < 3.72 | < 4.97 | 3.89 | 4.00 |  | inactive | 11.75 days
4 | N=C(N)c1ccc(COc2ccc(Cl)cc2)cc1 | < 6 |  | 8 | 4.68 | < 5.47 | 5.57 |  |  |  | 
5 | Cl.Cl.Cl.Cl.N/C(=N\O)c1cccc(COc2c(Cl)cc(/C(N)=N/O)cc2Cl)c1 | 1 | < 1 | < 1 | 4.84 | 4.94 | 4.58 | < 4.00 |  |  | >53.25 days
6 | N=C(N)c1ccc(COc2ccc([N+](=O)[O-])cc2)cc1 | < 26 |  | 18 | 4.10 | < 5.51 | 5.36 |  |  |  | 
7 | CO/N=C(\N)c1ccc(COc2ccc(/C(N)=N/OC)cc2I)cc1.Cl.Cl | < 8 |  | 2 | 4.06 | < 4.99 | 4.30 |  |  | inactive | 29.75 days
8 | CO/N=C(\N)c1cccc(COc2c(OC)cc(/C(N)=N/OC)cc2OC)c1.Cl.Cl |  | < 2 | > 1 | < 3.73 | < 4.98 | 3.96 | < 4.00 |  | inactive | 15 days
9 | N=C(N)c1ccc(COc2ccc(N)cc2)cc1 | > 106 |  | > 90 | < 3.57 | 5.59 | 5.52 |  |  |  | 
10 | COc1ccc(OCc2ccc(C(=N)N)cc2)cc1 | < 42 |  | 36 | 3.84 | < 5.47 | 5.40 |  |  |  | 
11 | CC(C)c1ccc(OCc2ccc(C(=N)N)cc2)cc1 | 3 | < 1 | 4 | 5.27 | 5.63 | 5.89 | 4.31 |  |  | 
12 | N=C(N)c1cccc(OCc2cccc([N+](=O)[O-])c2)c1 | < 25 |  | 164 | 4.10 | < 5.50 | 6.32 |  |  |  | 
13 | N=C(N)c1ccc(COc2ccc(C(=N)N)cc2I)cc1 | 898 | 3 | 312 | 5.28 | 8.22 | 7.77 | 5.71 | >41.5 days |  | 
14 | N=C(N)c1ccc(COc2ccc(C(=N)N)cc2Cl)cc1 | 552 | 1 | 147 | 5.49 | 8.22 | 7.66 | 5.54 | >51 days |  | 
15 | N=C(N)c1ccc(OCCCCCOc2ccc(C(=N)N)cc2)cc1 [PENTAMIDINE] |  |  |  |  |  |  |  | >38 days |  | 
16 | N=C(N)c1cccc(OCc2ccccc2)c1 | < 41 |  | 17 | 3.81 | < 5.42 | 5.03 |  |  |  | 
17 | N=C(N)c1cccc(COc2ccc(C(=N)N)cc2Br)c1 | 302 | 8 | 3410 | 4.80 | 7.28 | 8.30 | 5.73 | >37.5 days |  | 
18 | N=C(N)c1ccc(OCc2ccccc2)cc1 | < 36 |  | 69 | 3.90 | < 5.45 | 5.74 |  |  |  | 
